The Ki is the equilibrium dissociation constant of an inhibitor or competing ligand from its target. A lower Ki goes with tighter binding.

These results are taken from ChEMBL document CHEMBL1128530, “Alpha- and beta-adrenoceptors: from the gene to the clinic. 1. Molecular biology and adrenoceptor subclassification” (J Med Chem, 1995).

Assay [1] has as its target T1, Alpha-1A adrenergic receptor (Homo sapiens, UniProt P35348).
T1 sequence (P35348 whole entry): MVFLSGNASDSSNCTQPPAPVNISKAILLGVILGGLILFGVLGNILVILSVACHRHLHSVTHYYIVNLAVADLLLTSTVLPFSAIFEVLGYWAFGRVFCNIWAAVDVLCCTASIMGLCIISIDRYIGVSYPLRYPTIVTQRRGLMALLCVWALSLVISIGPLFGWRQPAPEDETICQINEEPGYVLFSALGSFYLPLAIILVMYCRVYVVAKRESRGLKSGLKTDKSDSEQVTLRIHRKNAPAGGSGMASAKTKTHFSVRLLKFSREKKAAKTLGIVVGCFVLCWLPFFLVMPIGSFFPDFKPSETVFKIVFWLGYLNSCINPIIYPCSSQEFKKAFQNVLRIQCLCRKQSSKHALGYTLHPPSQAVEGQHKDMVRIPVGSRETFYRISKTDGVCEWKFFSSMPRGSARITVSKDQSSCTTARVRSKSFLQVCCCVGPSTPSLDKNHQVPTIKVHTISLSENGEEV
Nature of the assay: The compound was tested for binding affinity against Alpha-1A adrenergic receptor from human clones.

For assay [2], the target named is T2, Alpha-1A adrenergic receptor (Bos taurus, UniProt P18130).
T2 sequence (P18130 whole entry): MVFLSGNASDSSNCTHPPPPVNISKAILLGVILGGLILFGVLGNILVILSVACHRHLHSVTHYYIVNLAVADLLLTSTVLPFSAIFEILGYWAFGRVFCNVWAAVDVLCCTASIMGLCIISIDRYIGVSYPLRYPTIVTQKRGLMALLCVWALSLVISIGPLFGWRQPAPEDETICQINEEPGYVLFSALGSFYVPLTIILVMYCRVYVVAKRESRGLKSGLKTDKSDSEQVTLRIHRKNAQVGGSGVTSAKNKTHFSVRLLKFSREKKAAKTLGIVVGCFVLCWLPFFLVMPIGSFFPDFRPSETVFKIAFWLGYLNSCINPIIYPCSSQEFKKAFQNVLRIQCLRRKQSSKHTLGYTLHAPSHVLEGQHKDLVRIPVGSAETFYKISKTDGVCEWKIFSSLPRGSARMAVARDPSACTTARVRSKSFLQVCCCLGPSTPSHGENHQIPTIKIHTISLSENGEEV
Nature of the assay: The compound was tested for binding affinity against Alpha-1A adrenergic receptor from bovine clones.

The target of assay [3] is T3, Alpha-2B adrenergic receptor (Homo sapiens, UniProt P18089).
T3 sequence (P18089 whole entry): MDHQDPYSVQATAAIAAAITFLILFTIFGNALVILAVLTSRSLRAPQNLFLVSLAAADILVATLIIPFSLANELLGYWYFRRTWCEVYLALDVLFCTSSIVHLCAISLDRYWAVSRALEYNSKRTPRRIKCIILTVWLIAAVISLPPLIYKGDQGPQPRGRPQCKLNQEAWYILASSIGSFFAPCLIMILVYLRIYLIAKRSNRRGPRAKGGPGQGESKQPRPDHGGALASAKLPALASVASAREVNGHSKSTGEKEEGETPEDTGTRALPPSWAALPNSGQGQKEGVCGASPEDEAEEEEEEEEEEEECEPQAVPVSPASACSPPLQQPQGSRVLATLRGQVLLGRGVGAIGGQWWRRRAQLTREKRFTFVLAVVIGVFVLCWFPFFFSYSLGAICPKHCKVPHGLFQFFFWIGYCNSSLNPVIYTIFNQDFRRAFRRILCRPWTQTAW
In words: Binding affinity against Alpha-2B adrenergic receptor from human clones.

The target in assay [4] is T4, Alpha-2C adrenergic receptor (Homo sapiens, UniProt P18825).
T4 sequence (P18825 whole entry): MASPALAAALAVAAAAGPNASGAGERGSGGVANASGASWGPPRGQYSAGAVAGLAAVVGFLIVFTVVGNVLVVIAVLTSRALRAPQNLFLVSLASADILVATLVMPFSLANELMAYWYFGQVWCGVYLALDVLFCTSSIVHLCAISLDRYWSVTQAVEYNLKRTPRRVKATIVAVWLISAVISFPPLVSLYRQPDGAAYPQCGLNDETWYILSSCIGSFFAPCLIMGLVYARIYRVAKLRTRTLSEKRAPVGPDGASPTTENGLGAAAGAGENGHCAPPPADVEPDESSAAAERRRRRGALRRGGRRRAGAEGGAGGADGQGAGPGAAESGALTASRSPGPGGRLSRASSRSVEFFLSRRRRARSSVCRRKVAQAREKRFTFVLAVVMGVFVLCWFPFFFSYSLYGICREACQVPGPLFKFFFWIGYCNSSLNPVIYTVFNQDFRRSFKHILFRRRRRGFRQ
Nature of the assay: Binding affinity against Alpha-2C adrenergic receptor from human clones.

Assay [5] concerns the target T5, Alpha-1D adrenergic receptor (Rattus norvegicus, UniProt P23944).
T5 sequence (P23944 whole entry): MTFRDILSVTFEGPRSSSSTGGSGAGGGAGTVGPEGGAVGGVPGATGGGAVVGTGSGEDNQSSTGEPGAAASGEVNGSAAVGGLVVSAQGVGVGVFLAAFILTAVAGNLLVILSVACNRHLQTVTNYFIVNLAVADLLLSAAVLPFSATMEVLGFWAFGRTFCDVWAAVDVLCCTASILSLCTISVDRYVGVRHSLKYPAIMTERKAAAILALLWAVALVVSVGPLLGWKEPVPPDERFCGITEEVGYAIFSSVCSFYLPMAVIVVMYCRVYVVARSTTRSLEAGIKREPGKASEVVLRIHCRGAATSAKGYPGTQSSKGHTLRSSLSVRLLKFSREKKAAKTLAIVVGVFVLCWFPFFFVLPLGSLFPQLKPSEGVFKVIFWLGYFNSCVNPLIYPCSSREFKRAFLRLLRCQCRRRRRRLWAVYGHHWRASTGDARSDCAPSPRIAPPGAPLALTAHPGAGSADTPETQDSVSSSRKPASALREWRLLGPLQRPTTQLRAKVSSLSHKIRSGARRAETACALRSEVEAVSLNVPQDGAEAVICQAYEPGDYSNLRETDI
In words: Binding affinity against Alpha-1D adrenergic receptor, from rat clones.

Assay [6] has as its target T6, Alpha-2A adrenergic receptor (Homo sapiens, UniProt P08913).
T6 sequence (P08913 whole entry): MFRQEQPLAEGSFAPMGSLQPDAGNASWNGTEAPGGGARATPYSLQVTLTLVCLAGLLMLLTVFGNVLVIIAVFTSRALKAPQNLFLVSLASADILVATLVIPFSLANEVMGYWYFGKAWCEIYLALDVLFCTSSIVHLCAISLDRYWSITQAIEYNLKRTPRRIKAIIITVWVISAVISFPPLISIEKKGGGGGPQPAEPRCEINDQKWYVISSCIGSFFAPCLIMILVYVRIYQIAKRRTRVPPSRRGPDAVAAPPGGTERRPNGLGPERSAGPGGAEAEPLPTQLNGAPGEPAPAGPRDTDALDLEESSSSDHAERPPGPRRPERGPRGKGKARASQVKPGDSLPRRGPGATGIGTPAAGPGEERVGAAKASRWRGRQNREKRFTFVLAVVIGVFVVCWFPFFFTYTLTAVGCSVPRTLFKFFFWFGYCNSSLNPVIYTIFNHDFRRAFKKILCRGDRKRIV
In words: The compound was tested for binding affinity against Alpha-2A adrenergic receptor from human clones. In short, it runs like this:
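Human α2A-adrenoceptor clone expressed in CHO cells; radioligand binding read out as Ki (nM).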

With `O=C(NC1CCN(CCc2c[nH]c3ccccc23)CC1)c1ccccc1` [INDORAMIN], the Ki in assay [1] came out at 3.7 nM; in assay [2], 12 nM; in assay [3], 528 nM; in assay [4], 476 nM; in assay [5], 611 nM; in assay [6] it was 2240 nM.
Turning to `COc1cccc(OC)c1OCCNCC1COc2ccccc2O1` (stereo not given), the Ki in assay [3] was determined as 28 nM; in assay [4] it was 0.8 nM; in assay [5], 1.2 nM.
Turning to `COc1ccccc1N1CCN(CCCNc2c(C)c(=O)n(C)c(=O)n2C)CC1`, the Ki stood at 2.3 nM in assay [1]; 4.4 nM in assay [2]; 406 nM in assay [3]; 131 nM in assay [4]; 186 nM in assay [5]; 612 nM in assay [6].
